Broadly, the inhibition is the drop in the measured response relative to a control, in per cent.

This test has as its target T1, NAD-dependent protein deacetylase sirtuin-2 (Homo sapiens) (UniProt Q8IXJ6).
T1 sequence (whole entry): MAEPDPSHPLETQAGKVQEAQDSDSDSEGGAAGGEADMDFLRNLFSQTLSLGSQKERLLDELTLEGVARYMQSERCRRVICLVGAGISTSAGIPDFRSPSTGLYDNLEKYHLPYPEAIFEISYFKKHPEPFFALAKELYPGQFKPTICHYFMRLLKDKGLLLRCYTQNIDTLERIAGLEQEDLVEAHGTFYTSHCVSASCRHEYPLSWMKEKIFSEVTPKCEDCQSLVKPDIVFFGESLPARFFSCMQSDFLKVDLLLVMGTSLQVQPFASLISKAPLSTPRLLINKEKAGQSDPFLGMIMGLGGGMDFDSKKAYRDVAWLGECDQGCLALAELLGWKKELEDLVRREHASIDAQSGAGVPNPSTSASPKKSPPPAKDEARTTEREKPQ
Description: Inhibition of recombinant human C-terminal His-tagged SIRT2 (50 to 389 end residues) expressed in Escherichia coli at 10 uM using p53 derived (379 to 382 residues) fluorogenic peptide substrate RHKK(Ac)-AMC preincubated for 10 mins followed by substrate addition in presence of NAD+ by fluorescence assay relative to control. The method, boiled down: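 Two-step fluorogenic assay with p53 379–382 RHKK(Ac)-AMC. Compound (from 10 mM DMSO stock) preincubated ~10 min with human SIRT before substrate addition. Developer then releases fluorophore, read at ex 360/em 460 nm.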

Turning to `COc1ccc2ccccc2c1Cn1cnc2sc(CCNCC3CCOC3)c(C)c2c1=O` (stereo not drawn), the inhibition turned out to be 65%.

Take `COc1ccc(CNC2CCc3c(sc4ncn(Cc5cccc(OC)c5)c(=O)c34)C2)cc1` (stereo not drawn): the inhibition turned out to be 71%.

In the case of `COc1cccc(Cn2cnc3sc4c(c3c2=O)CCC(NCc2ccccc2OC)C4)c1` (stereo not drawn), the inhibition came to 64%.

As for `O=c1c2c3c(sc2ncn1Cc1cccc2ccccc12)CC(NCc1ccccc1F)CC3` (stereo not drawn), the inhibition worked out at 71%.

Regarding `COc1ccc(Cn2cnc3sc4c(c3c2=O)CCC(NCC2CCOC2)C4)c2ccccc12` (stereo not drawn), the inhibition is 70%.

As for `CC(=O)NCCNC1CCc2c(sc3ncn(Cc4cccc5ccccc45)c(=O)c23)C1` (stereo not drawn), the inhibition turned out to be 28%.

On to `O=c1c2c3c(sc2ncn1Cc1ccccc1)CC(NCc1ccccc1Cl)CC3` (stereo not drawn), for which the inhibition was 67%.

For `COc1ccc(NC2CCc3c(sc4ncn(Cc5cccc6ccccc56)c(=O)c34)C2)cc1` (stereo not drawn), the inhibition worked out at 52%.

Take `Cc1nn(C)c(C)c1CNC1CCc2c(sc3ncn(Cc4ccccc4)c(=O)c23)C1` (stereo not drawn): the inhibition was 32%.

In the case of `Cc1ccc(NC2CCc3c(sc4ncn(Cc5cccc(-c6ccccc6)c5)c(=O)c34)C2)cc1` (stereo not drawn), the inhibition worked out at 27%.

Consider `O=c1c2c3c(sc2ncn1Cc1ccccc1)CC(NCC1CCCCC1)CC3` (stereo not drawn), for which the inhibition stood at 56%.

As for `O=c1c2c3c(sc2ncn1Cc1ccc2ccccc2c1)CC(NCCN1CCCC1)CC3` (stereo not drawn), the inhibition turned out to be 52%.

With `COc1ccccc1CCNC1CCc2c(sc3ncn(Cc4cccc5ccccc45)c(=O)c23)C1` (stereo not drawn), the inhibition was found to be 60%.

`COc1ccccc1Cn1cnc2sc3c(c2c1=O)CCC(NCc1ccncc1)C3` (stereo not drawn): the inhibition stood at 64%.

`COc1ccc2ccccc2c1Cn1cnc2sc3c(c2c1=O)CCC(NCc1ccc(Cl)cc1)C3` (stereo not drawn): the inhibition was 40%.

On to `O=c1c2c3c(sc2ncn1Cc1cccc2ccccc12)CC(NCc1cccc(F)c1)CC3` (stereo not drawn), for which the inhibition came out at 65%.

In the case of `COc1ccccc1NC1CCc2c(sc3ncn(Cc4cccc5cccnc45)c(=O)c23)C1` (stereo not drawn), the inhibition worked out at 69%.

In the case of `COc1ccc2ccccc2c1Cn1cnc2sc3c(c2c1=O)CCC(NCc1ccccc1Cl)C3` (stereo not drawn), the inhibition was 40%.

In the case of `O=c1c2c3c(sc2ncn1Cc1ccc2ccccc2c1)CC(NCC1CCOC1)CC3` (stereo not drawn), the inhibition turned out to be 58%.

As to `COc1ccc2ccccc2c1Cn1cnc2sc(CCNCc3ccc(C#N)cc3)c(C)c2c1=O`, the inhibition was found to be 51%.

On to `O=c1c2c3c(sc2ncn1Cc1ccccc1)CC(NCCc1cccnc1)CC3` (stereo not drawn), for which the inhibition stood at 27%.

Turning to `COc1ccccc1CCNC1CCc2c(sc3ncn(Cc4ccc5ccccc5c4)c(=O)c23)C1` (stereo not drawn), the inhibition was 67%.

Consider `COc1ccccc1NC1CCc2c(sc3ncn(Cc4ccc5ccccc5c4)c(=O)c23)C1` (stereo not drawn), for which the inhibition amounted to 36%.

Take `COc1cccc(Cn2cnc3sc4c(c3c2=O)CCC(NCc2ccncc2)C4)c1` (stereo not drawn): the inhibition came out at 59%.

Regarding `COc1ccccc1NC1CCc2c(sc3ncn(Cc4c(OC)ccc5ccccc45)c(=O)c23)C1` (stereo not drawn), the inhibition turned out to be 29%.

For the molecule `COc1cccc(CNC2CCc3c(sc4ncn(Cc5cccc6ccccc56)c(=O)c34)C2)c1` (stereo not drawn), the inhibition stood at 59%.

As for `COc1cccc(NC2CCc3c(sc4ncn(Cc5cccc6ccccc56)c(=O)c34)C2)c1` (stereo not drawn), the inhibition is 46%.

On to `O=c1c2c3c(sc2ncn1Cc1cccc2ccccc12)CC(NCc1ccccc1)CC3` (stereo not drawn), for which the inhibition turned out to be 66%.

In the case of `O=c1c2c3c(sc2ncn1Cc1ccccc1)CC(NC1CCc2ccccc21)CC3` (stereo not drawn), the inhibition was 59%.

Turning to `COc1ccc(CNC2CCc3c(sc4ncn(Cc5ccccc5)c(=O)c34)C2)cc1` (stereo not drawn), the inhibition stood at 45%.

As for `COc1ccc2ccccc2c1Cn1cnc2sc3c(c2c1=O)CCC(NCc1ccc(C#N)cc1)C3` (stereo not drawn), the inhibition was determined as 75%.

Turning to `COc1cccc(NC2CCc3c(sc4ncn(Cc5cccc(-c6ccccc6)c5)c(=O)c34)C2)c1` (stereo not drawn), the inhibition was found to be 30%.

On to `O=c1c2c3c(sc2ncn1Cc1cccc(-c2ccccc2)c1)CC(NCc1cccc(Cl)c1)CC3` (stereo not drawn), for which the inhibition was found to be 43%.

As for `COc1ccc2ccccc2c1Cn1cnc2sc3c(c2c1=O)CCC(NCc1cccc(Cl)c1)C3` (stereo not drawn), the inhibition turned out to be 50%.

For the molecule `Cc1noc(C)c1CNC1CCc2c(sc3ncn(Cc4cccc(-c5ccccc5)c4)c(=O)c23)C1` (stereo not drawn), the inhibition worked out at 60%.

For `O=c1c2c3c(sc2ncn1Cc1cccc2cccnc12)CC(NCCN1CCOCC1)CC3` (stereo not drawn), the inhibition was found to be 53%.

Take `COc1cccc(CNC2CCc3c(sc4ncn(Cc5ccccc5)c(=O)c34)C2)c1` (stereo not drawn): the inhibition was found to be 48%.

For the molecule `O=c1c2c3c(sc2ncn1Cc1cccc2ccccc12)CC(NCCN1CCCC1)CC3` (stereo not drawn), the inhibition amounted to 56%.

Take `COc1ccc2ccccc2c1Cn1cnc2sc3c(c2c1=O)CCC(Nc1ccc(F)cc1)C3` (stereo not drawn): the inhibition worked out at 44%.

For the molecule `O=c1c2c3c(sc2ncn1Cc1ccc2ccccc2c1)CC(NC1CCOCC1)CC3` (stereo not drawn), the inhibition was 52%.

Consider `COc1ccc2ccccc2c1Cn1cnc2sc3c(c2c1=O)CCC(NC1CCCc2ccccc21)C3` (stereo not drawn), for which the inhibition worked out at 34%.

Take `COc1cccc(CNC2CCc3c(sc4ncn(Cc5cccc(OC)c5)c(=O)c34)C2)c1` (stereo not drawn): the inhibition is 58%.

Consider `COc1ccccc1Cn1cnc2sc3c(c2c1=O)CCC(NCc1ccccn1)C3` (stereo not drawn), for which the inhibition was determined as 35%.

`O=c1c2c3c(sc2ncn1Cc1cccc2ccccc12)CC(Nc1ccc2c(c1)OCO2)CC3` (stereo not drawn): the inhibition was 29%.

In the case of `O=c1c2c3c(sc2ncn1Cc1cccc(-c2ccccc2)c1)CC(NCc1ccc(Cl)cc1)CC3` (stereo not drawn), the inhibition was 56%.

For the molecule `O=c1c2c3c(sc2ncn1Cc1ccccc1)CC(NCc1cncnc1)CC3` (stereo not drawn), the inhibition worked out at 18%.

On to `COCCNC1CCc2c(sc3ncn(Cc4cccc5cccnc45)c(=O)c23)C1` (stereo not drawn), for which the inhibition was 41%.

As for `COc1ccc(NC2CCc3c(sc4ncn(Cc5cccc(-c6ccccc6)c5)c(=O)c34)C2)cc1` (stereo not drawn), the inhibition was 31%.

Regarding `COc1ccccc1Cn1cnc2sc3c(c2c1=O)CCC(NCCc1ccncc1)C3` (stereo not drawn), the inhibition amounted to 26%.

In the case of `COc1ccc2ccccc2c1Cn1cnc2sc3c(c2c1=O)CCC(NC1CCc2ccccc21)C3` (stereo not drawn), the inhibition was found to be 59%.

As for `COc1ccccc1Cn1cnc2sc3c(c2c1=O)CCC(NCCc1cccnc1)C3` (stereo not drawn), the inhibition stood at 38%.

With `COc1ccc2ccccc2c1Cn1cnc2sc3c(c2c1=O)CCC(NCc1ccccc1F)C3` (stereo not drawn), the inhibition was determined as 64%.

As for `CC(=O)NCCNC1CCc2c(sc3ncn(Cc4cccc(-c5ccccc5)c4)c(=O)c23)C1` (stereo not drawn), the inhibition came to 65%.

Regarding `COc1ccc(Cn2cnc3sc4c(c3c2=O)CCC(NCc2ccccc2F)C4)c2ccccc12` (stereo not drawn), the inhibition came to 71%.

On to `COc1ccc(CNC2CCc3c(sc4ncn(Cc5ccccc5OC)c(=O)c34)C2)cn1` (stereo not drawn), for which the inhibition stood at 56%.

`Cc1noc(C)c1CNC1CCc2c(sc3ncn(Cc4ccc5ccccc5c4)c(=O)c23)C1` (stereo not drawn): the inhibition came out at 67%.

As to `COc1cccc(Cn2cnc3sc4c(c3c2=O)CCC(NCc2ccc(OC)nc2)C4)c1` (stereo not drawn), the inhibition turned out to be 28%.

Turning to `COc1ccc2ccccc2c1Cn1cnc2sc(CCN)c(C)c2c1=O`, the inhibition was found to be 25%.

As for `N#Cc1ccc(CNC2CCc3c(sc4ncn(Cc5ccc6ccccc6c5)c(=O)c34)C2)cc1` (stereo not drawn), the inhibition was 67%.

As to `COc1cccc(Cn2cnc3sc4c(c3c2=O)CCC(NCc2c(C)nn(C)c2C)C4)c1` (stereo not drawn), the inhibition was found to be 14%.

With `COc1ccccc1CCNC1CCc2c(sc3ncn(Cc4cccc5cccnc45)c(=O)c23)C1` (stereo not drawn), the inhibition came to 63%.

For the molecule `COc1ccc(Cn2cnc3sc4c(c3c2=O)CCC(Nc2ccc3c(c2)OCO3)C4)c2ccccc12` (stereo not drawn), the inhibition was found to be 38%.

Regarding `O=c1c2c3c(sc2ncn1Cc1ccccc1)CC(NCc1ccccn1)CC3` (stereo not drawn), the inhibition amounted to 26%.

On to `O=c1c2c3c(sc2ncn1Cc1ccccc1)CC(NCc1ccccc1)CC3` (stereo not drawn), for which the inhibition was 57%.

On to `O=c1c2c3c(sc2ncn1Cc1ccccc1)CC(NCCc1ccncc1)CC3` (stereo not drawn), for which the inhibition is 18%.

On to `COCCNC1CCc2c(sc3ncn(Cc4cccc(-c5ccccc5)c4)c(=O)c23)C1` (stereo not drawn), for which the inhibition turned out to be 70%.

Turning to `O=c1c2c3c(sc2ncn1Cc1cccc(-c2ccccc2)c1)CC(NCc1ccccc1Cl)CC3` (stereo not drawn), the inhibition is 39%.

Take `O=c1c2c3c(sc2ncn1Cc1cccc(-c2ccccc2)c1)CC(NC1CCCc2ccccc21)CC3` (stereo not drawn): the inhibition amounted to 22%.

On to `COc1ccc2ccccc2c1Cn1cnc2sc3c(c2c1=O)CCC(NCc1cncnc1)C3` (stereo not drawn), for which the inhibition was found to be 33%.

As to `COc1ccc(Cn2cnc3sc4c(c3c2=O)CCC(Nc2ccc(F)cc2)C4)c2ccccc12` (stereo not drawn), the inhibition turned out to be 56%.

Regarding `O=c1c2c3c(sc2ncn1Cc1cccc2cccnc12)CC(NCC1CCCO1)CC3` (stereo not drawn), the inhibition was found to be 58%.

For `COc1ccc(Cn2cnc3sc4c(c3c2=O)CCC(NCc2ccccc2Cl)C4)c2ccccc12` (stereo not drawn), the inhibition amounted to 65%.

`CC(=O)NCCNC1CCc2c(sc3ncn(Cc4cccc5cccnc45)c(=O)c23)C1` (stereo not drawn): the inhibition amounted to 28%.

With `O=c1c2c3c(sc2ncn1Cc1cccc2ccccc12)CC(NCc1ccc(Cl)cc1)CC3` (stereo not drawn), the inhibition was found to be 64%.

Turning to `Cc1ccc(NC2CCc3c(sc4ncn(Cc5cccc6ccccc56)c(=O)c34)C2)cc1` (stereo not drawn), the inhibition turned out to be 50%.

`COc1ccccc1NC1CCc2c(sc3ncn(Cc4cccc5ccccc45)c(=O)c23)C1` (stereo not drawn): the inhibition came to 22%.

Consider `O=c1c2c3c(sc2ncn1Cc1cccc2ccccc12)CC(NCC1CCOC1)CC3` (stereo not drawn), for which the inhibition stood at 72%.

On to `CC(=O)NCCNC1CCc2c(sc3ncn(Cc4ccc5ccccc5c4)c(=O)c23)C1` (stereo not drawn), for which the inhibition came out at 47%.

For the origin of these results see ChEMBL document CHEMBL4004822, “Thienopyrimidinone Based Sirtuin-2 (SIRT2)-Selective Inhibitors Bind in the Ligand Induced Selectivity Pocket” (J Med Chem, 2017).
